According to paper PMC5955769 (ACS chemical neuroscience, 2018):

Experiments:
[1] = tested on: Nrf2; test: Neh2-luc SH-SY5Y cell-based reporter; conditions: for Nrf2 activity in Neh2-luciferase reporter assay (library screen): IRSF SMART library screen
Method in brief: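 Luciferase reporter in SH-SY5Y cells carrying the Nrf2 Neh2 fusion (Neh2-luc). It is used to find agents that directly stabilize the Nrf2 transcription factor. Run as a screen of an approved and preclinical drug library, and as concentration-response testing of selected compounds. TBHQ was the reference Nrf2 activator.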

[2] = tested on: HIF-1α; test: ODD-luc SH-SY5Y cell reporter; format: cell-based; conditions: SH-SY5Y cells
Method in brief: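 HIF-1α ODD-luciferase reporter in SH-SY5Y cells, run as concentration-response testing. The PHD inhibitor FG-4592 served as the HIF-activating control.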

SMILES | Nrf2 activity in Neh2-luciferase reporter assay (library screen) [1] | HIF-1α (ODD-luc) fold activation [2] [fold] | Nrf2 (Neh2-luc) fold activation ([1]; SH-SY5Y cells, fold increase in luminescence relative to vehicle control) [fold]
Nc1ccccc1NC(=O)c1ccc(CNC(=O)OCc2cccnc2)cc1 [entinostat] | completely inactive | – | –
CC(/C=C/C(=O)NO)=C\[C@@H](C)C(=O)c1ccc(N(C)C)cc1 [TSA] | Nrf2 hits | – | –
CN1CCc2c(c3ccccc3n2Cc2ccc(C(=O)NO)cc2)C1 [tubastatin] | Nrf2 hits | 2.4 | –
CC1(C)CNc2ccccc21 [3,3-dimethylindoline (III)] | – | – | 1.8
O=C(CCCCCCC(=O)Nc1ccccc1)NO [SAHA] | Nrf2 hits | – | –
O=C(/C=C/C#Cc1cccc(NS(=O)(=O)c2ccccc2)c1)NO [oxamflatin] | Nrf2 hits | – | –
CC(=O)Nc1ccc(C(=O)Nc2ccccc2N)cc1 [tacedinaline] | inactive | – | –
